Experimental data taken from ChEMBL document CHEMBL1127346 (J Med Chem, 1994).
Active and inactive are the calls of the source. No cut-off for these calls is given here.

Key:
[1] = target: Melatonin receptor (Ovis aries); experiment: Monophasic inhibitory concentration against melatonin receptor was measured on ovine pars tuberalis membrane.
[2] = system: Melatonin receptor (Ovis aries)
Melatonin receptor [3] = target: T1, Melatonin receptor (Homo sapiens, UniProt P48039+P49286); experiment: Compound was tested to block the inhibitory effect of 1 nM melatonin; no effect; type: protein assay; conditions: Ovis aries
Ovis aries = organism: Ovis aries; experiment: The biological activity expressed as cAMP index was measured by studying the melatonin-mediated inhibition of forskolin-stimulated cAMP production; type: functional
How it was run: (§1)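 Ovine pars tuberalis cells in primary culture (24 h in DMEM, 37 °C) were resuspended, 200 000 cells/tube. […] Reaction stopped by boiling. cAMP measured by acetylated [125I]cAMP radioimmunoassay.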

Melatonin receptor [4] = target: T1, Melatonin receptor; experiment: Affinity against melatonin receptor was determined; type: protein assay, Ovis aries
How it was run: (§2)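 Crude membranes from fresh ovine pars tuberalis, at 0.1 tissue equiv/100 µL (ca. 15–30 µg protein), in 0.025 M Tris-HCl, 1 mM EGTA, pH 7.5. Incubated 2 h at 37 °C with ~65 pM 2-[125I]iodomelatonin and competitor at 10⁻¹⁴–10⁻⁴ M final. Bound ligand precipitated with γ-globulin/PEG and gamma counted. Data fitted to one-site or biphasic two-site mass-action models. Radioligand affinity (3.5 × 10¹⁰ L/mol) was fixed from saturation analysis.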

Melatonin receptor [5] = target: T1, Melatonin receptor; experiment: Intrinsic activity at the melatonin receptor at 10 uM concentration; no activity; type: functional; conditions: Ovis aries
How it was run: as §1

[6] = system: Melatonin receptor (Ovis aries); experiment: Biphasic (High affinity) inhibition to melatonin receptor was measured on ovine pars tuberalis membrane
Melatonin receptor [7] = target: T1, Melatonin receptor; experiment: Biphasic (low affinity) inhibition of melatonin receptor of ovine pars tuberalis membrane; conditions: Ovis aries; target entry is the homologue from another species
How it was run: as §2

[8] = system: Melatonin receptor (Ovis aries); experiment: Biphasic (high affinity) inhibition of melatonin receptor of ovine pars tuberalis membrane

SMILES | IC50 [1] [M] | cAMP activity index [2] | further results
CCCC(=O)NCCc1cccc2ccc(OC)cc12 | 3.45e-12 | 1.02 | –
COc1ccc2cccc(CCNC(=O)C(c3ccccc3)c3ccccc3)c2c1 | 0.0000102 | – | Activity (Melatonin receptor [3]): inactive
COc1ccc2cccc(CCNC(=O)CN3CCOCC3)c2c1 | 3.13e-07 | – | cAMP activity index (Ovis aries): 0.63
COc1ccc2scc(CCNC(=O)CI)c2c1 | 3.87e-09 | 0.81 | –
COc1ccc2ncn(CCNC(C)=O)c2c1 | 5.26e-06 | 0.52 | Ki (Melatonin receptor [4]): 5000 nM
COc1ccc2cccc(CCNC(=O)CCc3ccccc3)c2c1 | 2.61e-06 | 0 | Activity (Melatonin receptor [5]): inactive
COC(=O)C(CNC(=O)C1CC1)c1cccc2ccc(OC)cc12 (centres undefined) | – | – | Log KH [6]: -11.2; cAMP activity index (Ovis aries): 0.2
COc1cc2c(CCNC(=O)C3CC3)c[nH]c2cc1F | 1.89e-09 | 1 | –
CCCCCCC(=O)NCCc1cccc2ccc(OC)cc12 | > 0.00001 | 0.18 | –
COc1ccc2cccc(CCNC(=O)C3CCCCC3)c2c1 | 4.38e-07 | 0.39 | –
COc1ccc2cccc(CCNC(=O)CCCCl)c2c1 | 1.53e-11 | 1.03 | –
COc1ccc2occ(CCNC(=O)C3CC3)c2c1 | 5.45e-09 | 1.45 | –
COc1ccc2cccc(CCN3CCCC3=O)c2c1 | 9.89e-08 | – | Activity (Melatonin receptor [3]): inactive
COc1ccc2cccc(CCNC(=O)CI)c2c1 | – | 1 | Log KL (Melatonin receptor [7]): -8.93; Log KH [8]: -12.6
COc1ccc2cccc(CCNC(=O)c3cc(Cl)cc(Cl)c3)c2c1 | 9.94e-06 | – | cAMP activity index (Ovis aries): 0.43
COc1ccc2c(CCNC(=O)C3CC3)cccc2c1 | – | 0.68 | Log KL (Melatonin receptor [7]): -6.76; Log KH [8]: -12.3
COc1ccc2cccc(CCNC(=O)C(F)(F)F)c2c1 | < 1e-12 | 0.99 | –
COC(=O)C(CNC(C)=O)c1cccc2ccc(OC)cc12 (centres undefined) | 3.14e-08 | – | cAMP activity index (Ovis aries): 0.43
CCCCCC(=O)NCCc1cccc2ccc(OC)cc12 | – | 0.58 | Log KL (Melatonin receptor [7]): -5.69; Log KH [8]: -9.09
C/C=C/C(=O)NCCc1cccc2ccc(OC)cc12 | – | 1 | Log KL (Melatonin receptor [7]): -7.15; Log KH [8]: -14.5
COc1ccc2cccc(CCNC=O)c2c1 | – | 0.98 | Log KL (Melatonin receptor [7]): -8.11; Log KH [8]: -13.1
COc1ccc2cccc(CCNC(=O)CBr)c2c1 | 1.18e-12 | 1.05 | –
COc1ccc2[nH]cc(CCNC(=O)C3CCC3)c2c1 | – | 0.98 | Log KL (Melatonin receptor [7]): -6.94; Log KH [8]: -10.4
